Series [1] can be described thus: AUC (0 to 12 hrs) in MTAP-null KP4 cells xenografted mouse plasma treated po twice daily. The format is ADME, organism-based. Set-up: time < 12 hr, route oral. The note with it: in vivo.
The nature of series [2]: AUC (0 to 12 hrs) in MTAP-null KP4 cells xenografted mouse measured in tumor treated po twice daily. Particulars: in vivo. It is filed as ADME, organism-based, Neoplasm. Set-up: time < 12 hr, route oral.
Series [3] has as its target T1, S-adenosylmethionine synthase isoform type-2 (Homo sapiens, UniProt P31153). Description: Inhibition of recombinant human MAT2A expressed in baculovirus infected Sf9 cells assessed as S-adenosyl methionine production using L-methionine as substrate incubated for 60 mins followed by substrate addition and measured after 60 mins. The note with it: read-out: IC50.
Target sequence in this assay (P31153 whole entry, canonical isoform): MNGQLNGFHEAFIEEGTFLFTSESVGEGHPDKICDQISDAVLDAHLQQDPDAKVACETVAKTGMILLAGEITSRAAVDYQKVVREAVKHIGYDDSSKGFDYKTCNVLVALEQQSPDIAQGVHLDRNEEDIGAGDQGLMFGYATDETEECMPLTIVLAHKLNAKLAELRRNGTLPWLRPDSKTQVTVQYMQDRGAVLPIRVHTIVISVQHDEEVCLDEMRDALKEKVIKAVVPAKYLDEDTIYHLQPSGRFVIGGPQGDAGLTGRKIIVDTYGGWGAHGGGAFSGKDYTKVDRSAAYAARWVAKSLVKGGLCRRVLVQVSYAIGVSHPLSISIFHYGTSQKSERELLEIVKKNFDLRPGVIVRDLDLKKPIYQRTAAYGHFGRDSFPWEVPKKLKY
Series [4] concerns the target T1, S-adenosylmethionine synthase isoform type-2. Description: Inhibition of recombinant human MAT2A expressed in baculovirus infected Sf9 cells assessed as S-adenosyl methionine production using L-methionine as substrate incubated for 60 mins followed by substrate addition and measured after 60 mins relative to control. Set-up: concentration or dose not given beside the values.
Target sequence in this assay (P31153 whole entry, looked up, canonical isoform): as the sequence (P31153 whole entry, canonical isoform) above

Series [5] can be described thus: Solubility of compound at pH 2. It is filed as physicochemical. Particulars: buffer.
Series [6] in a line: Solubility of compound at pH 7.4. It is filed as physicochemical. The note with it: buffer.
Series [7] can be described thus: Stability in human liver microsomes assessed as extraction ratio. It is filed as ADME, Microsome. The note with it: read-out: ERH.
Series [8] can be described thus: Permeability from apical to basolateral side in human Caco-2 cells. The format is ADME, cell-based. The note with it: read-out: permeability. Background: Caco-2 cells form a polarised layer with tight junctions and transporters.
Series [9] is described as follows: Efflux ratio of apparent permeability from basolateral side to apical side over apical side to basolateral side in human Caco-2 cells. The format is ADME, cell-based.
Series [10] is described as follows: Plasma protein binding in human by ultracentrifugation. It is filed as ADME, cell-free. The note with it: read-out: PPB (converted). The method, boiled down: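 Human plasma protein binding was determined by ultracentrifugation.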
The nature of series [11]: Plasma protein binding in mouse by ultracentrifugation. Particulars: read-out: PPB (converted). The format is ADME, cell-free.
Series [12] can be described thus: Cmax in MTAP-null KP4 cells xenografted mouse measured in tumor treated po twice daily. Set-up: route oral. The format is ADME, organism-based, Neoplasm. The method, boiled down:
(§1)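 KP4 MTAP-null xenograft-bearing mice dosed orally twice daily. Cmax was determined in plasma (ng/mL) and tumor (ng/g) after 3 b.i.d. doses.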

A short description of series [13]: Cmax in MTAP-null KP4 cells xenografted mouse plasma treated po twice daily. The format is ADME, organism-based. Set-up: route oral. The method, boiled down:
as §1

The nature of series [14]: Protein binding in human plasma assessed as unbound fraction. It is filed as ADME, cell-free.
A short description of another series: cells. Particulars: Homo sapiens, HCT-116, 72 h.
Series [15] deals with T1, S-adenosylmethionine synthase isoform type-2. In words: Binding affinity to MAT2A (unknown origin) by surface plasmon resonance assay. The method, boiled down: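 SPR: His-tagged MAT2A was captured on CM5 chips via covalently coupled penta-anti-His IgG (~16 000 RU), to a capture level of ~7500 RU.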
Target sequence in this assay (P31153 whole entry, canonical isoform): as above
Background: Surface plasmon resonance follows binding to a sensor surface in real time, without labels.

For series [16] the target is unchanged. In words: Inhibition of MAT2A (unknown origin) enzymatic assay.
Target sequence in this assay (P31153 whole entry, canonical isoform): as above
For a further series, the system named is HCT-116. Description: cells. Particulars: Homo sapiens, HCT-116, 96 h.

Converted amounts (≈) assume the structure as drawn.

On to `Cc1[nH]c2c(-c3ccccc3)c(-c3ccccc3)nn2c(=O)c1-c1ccc2ncccc2c1`, for which the AUC stood at 1650000 ng·h/g in series [1] and 372000 ng·h/g in series [2]. The IC50 – broadly, the point on the concentration scale where inhibition reaches its midpoint – in series [3] was 97 nM. Besides, in series [4], the inhibition (as a rule, the drop in the measured response relative to a control, in per cent) was 95%. The solubility (in general, the concentration that dissolves in the medium under given conditions) came out at 67 µM (≈ 28.7 µg/mL) in series [5] and 15 µM (≈ 6.43 µg/mL) in series [6]. Also, in series [7], the hepatic extraction ratio amounted to 0.16. Besides, the Papp A→B in [8] amounted to 6.75 ×10⁻⁶ cm/s. For the same molecule, in [9], the efflux ratio (as a rule, a quotient of directional permeabilities that is used to spot active efflux) is 6. The fraction unbound in [10] is below 0.001; in [11] it was 0.0003; in series [14] it was 0.0003. The Cmax – broadly, the highest concentration seen after dosing – in series [12] was 32300 ng/g; in series [13] it was 179 µg/mL.
For `Cc1[nH]c2c(N3CCCCC3)c(-c3ccccc3)nn2c(=O)c1-c1ccc(O)cc1`, the half-inhibitory concentration (IC50) in series [3] was 57 nM; in “cells”, 100 nM. Moreover, in [4], the inhibition worked out at 91%. Further, the fraction unbound in [10] is 0.001; in [14], 0.0009.
For the molecule `Cc1cc(=O)n2nc(-c3ccccc3)c(-c3ccccc3)c2[nH]1`, binding in series [15] was put at a Kd of 70000 nM. The IC50 in series [3] and in series [16] was 1500 nM each time. Moreover, the inhibition in series [4] was 69%.
As for `Cc1c(-c2ccc3ncccc3c2)c(=O)n2nc(-c3ccccc3)c(-c3ccccc3)c2n1C`, the IC50 in series [3] was 120 nM. In series [4], the inhibition stood at 61%. Moreover, the fraction unbound in series [10] and in series [14] was 0.009 throughout.
As for `COc1ccc(-c2c(Nc3cc[nH]n3)[nH]c3c(-c4ccccc4)c(-c4ccccc4)nn3c2=O)cc1`, the IC50 in [3] amounted to 13 nM; with HCT-116, 892000 nM; in “cells” it was 8 nM. Besides, the inhibition in series [4] came out at 94%. For the same molecule, the hepatic extraction ratio in series [7] was found to be 0.36.
Turning to `Cc1cc(=O)n2nc(-c3ccccc3)c(N3CCCCC3)c2[nH]1`, in series [3], the IC50 was found to be 260 nM. Further, the inhibition in [4] was 86%. Further, the solubility in series [5] was determined as 61 µM (≈ 18.8 µg/mL); in [6], 13 µM (≈ 4.01 µg/mL).
Turning to `Cc1cc(=O)n2nc(C)c(-c3ccccc3)c2[nH]1`, half-maximal inhibition in [16] (IC50) required 620000 nM.
Take `Cc1c(-c2ccc(O)cc2)c(=O)n2nc(-c3ccccc3)c(N3CCCCC3)c2n1C`: the IC50 in series [3] worked out at 102 nM. In series [4], the inhibition is 66%. The fraction unbound in series [10] and in [14] was 0.0154 throughout.
As to `Cc1cc(=O)n2nc(-c3ccccc3)c(C3=CCCCC3)c2[nH]1`, the IC50 in [3] stood at 260 nM; in the series with HCT-116, 72000 nM; in “cells” it was 106 nM. In addition, in series [4], the inhibition is 85%. The solubility in series [5] and in series [6] was below 0.5 µM in each case.

(Values after ChEMBL document CHEMBL4834423, “Discovery of AG-270, a First-in-Class Oral MAT2A Inhibitor for the Treatment of Tumors with Homozygous MTAP Deletion” (J Med Chem, 2021).)
